Experiments:
NCI-H460 [1] = test: Anticancer activity against human H460 cells at 10 uM after 24 hrs; format: functional
HCT-116 [2] = test: Anticancer activity against human HCT116 cells at 10 uM after 24 hrs; format: functional
Tyrosinase [3] = molecular target: T1, Tyrosinase (Agaricus bisporus, UniProt O42713); test: Inhibition of mashroom tyrosinase
T1 sequence (O42713 whole entry): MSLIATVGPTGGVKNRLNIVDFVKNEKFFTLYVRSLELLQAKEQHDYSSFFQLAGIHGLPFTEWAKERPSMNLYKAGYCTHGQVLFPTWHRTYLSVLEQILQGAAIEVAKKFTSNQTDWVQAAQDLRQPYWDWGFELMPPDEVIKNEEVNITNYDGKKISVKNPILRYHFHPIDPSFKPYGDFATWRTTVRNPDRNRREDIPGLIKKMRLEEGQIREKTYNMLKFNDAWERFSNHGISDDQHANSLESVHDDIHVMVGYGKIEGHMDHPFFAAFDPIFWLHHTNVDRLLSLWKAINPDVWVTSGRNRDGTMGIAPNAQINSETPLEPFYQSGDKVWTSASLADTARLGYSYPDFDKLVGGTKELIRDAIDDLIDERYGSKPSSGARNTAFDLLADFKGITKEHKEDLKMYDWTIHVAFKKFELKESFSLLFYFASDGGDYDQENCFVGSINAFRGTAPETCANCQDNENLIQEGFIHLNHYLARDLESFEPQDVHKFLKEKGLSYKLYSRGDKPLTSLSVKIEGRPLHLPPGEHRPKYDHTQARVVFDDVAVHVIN
Summary of the method: (§1)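 Mushroom tyrosinase diphenolase activity (L-DOPA substrate) or monophenolase activity (L-tyrosine substrate) in 0.25 M phosphate buffer, pH 6.8, at 30 °C. Samples were first dissolved in DMSO. Dopachrome formation was followed spectrophotometrically at 475 nm.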

HL-60 [4] = test: Anticancer activity against human HL60 cells at 10 uM after 24 hrs; format: functional
PC-3 [5] = test: Anticancer activity against human PC3 cells at 10 uM after 24 hrs; format: functional
MCF7 [6] = test: Anticancer activity against human MCF7 cells at 10 uM after 24 hrs; format: functional
THP-1 [7] = test: Antiinflammatory activity against human THP1 cells assessed as inhibition of LPS-induced IL6 release at 10 uM after 24 hrs; format: functional; conditions: THP-1, 24 h
Summary of the method: (§2)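 Human THP-1 cells were grown in RPMI 1640 with 10% FBS, penicillin and streptomycin, then differentiated with PMA. Test agents in 0.5% DMSO were preincubated with cells for 30 min at 37 °C before E. coli 0127:B8 LPS was added. Cytokine release was measured by the manufacturer's (BD Biosciences) method and expressed as percent inhibition versus control; IC50 values came from nonlinear regression.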

Tyrosinase [8] = molecular target: T1, Tyrosinase; test: Inhibition of mashroom tyrosinase assessed as oxidation of L-DOPA; summary of the method: as §1
THP-1 [9] = test: Antiinflammatory activity against human THP1 cells assessed as inhibition of LPS-induced TNFalpha release at 10 uM after 24 hrs; format: functional; conditions: THP-1, 24 h; summary of the method: as §2
PC-3 [10] = test: Anticancer activity against human PC3 cells at 0.5 uM after 24 hrs; format: functional
HL-60 [11] = test: Anticancer activity against human HL60 cells at 0.5 uM after 24 hrs; format: functional
NCI-H460 [12] = test: Anticancer activity against human H460 cells at 0.5 uM after 24 hrs; format: functional
HCT-116 [13] = test: Anticancer activity against human HCT116 cells at 0.5 uM after 24 hrs; format: functional
MCF7 [14] = test: Anticancer activity against human MCF7 cells at 0.5 uM after 24 hrs; format: functional
[15] = Cytotoxicity against […] at 1 uM; format: cell-based
Summary of the method: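 Cytotoxicity was measured with the CCK-8 kit in PMA-differentiated THP-1 cells at the same time as the LPS-induced cytokine release assay. Test agents were given in 0.5% DMSO with a 30 min preincubation at 37 °C before LPS.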

THP-1 [16] = test: Antiinflammatory activity against human THP1 cells assessed as inhibition of LPS-induced IL6 release at 1 uM after 24 hrs; format: functional; parameters: scale not given: the % may be the effect or the level left; summary of the method: as §2
THP-1 [17] = test: Antiinflammatory activity against human THP1 cells assessed as inhibition of LPS-induced TNFalpha release at 1 uM after 24 hrs; format: functional; parameters: scale not given: the % may be the effect or the level left; summary of the method: as §2

| Structure (SMILES) | Activity (NCI-H460 [1]) | Activity (HCT-116 [2]) | IC50 (Tyrosinase [3]) | Ki (Tyrosinase [3]) | Activity (HL-60 [4]) | Activity (PC-3 [5]) | Activity (MCF7 [6]) | inhibition at 10 µM (THP-1 [7]) | IC50 (Tyrosinase [8]) | Ki (Tyrosinase [8]) | inhibition at 10 µM (THP-1 [9]) | Activity (PC-3 [10]) | Activity (HL-60 [11]) | Activity (NCI-H460 [12]) | Activity (HCT-116 [13]) | Activity (MCF7 [14]) | Activity [15] | Activity (THP-1 [16]) | Activity (THP-1 [17]) |
| --- | --- | --- | --- | --- | --- | --- | --- | --- | --- | --- | --- | --- | --- | --- | --- | --- | --- | --- | --- |
| COc1cc(OC)c(C2CCN(C)C2CO)c(O)c1-c1cc(-c2ccccc2Cl)[nH]n1 (centres undefined) | 69% | 73% | 22.8 µM | 10.6 µM | 67% | 69% | 63% | 47% | 29.4 µM | 11.8 µM | 24% |  |  |  |  |  |  |  |  |
| COc1cc(OC)c(C2CCN(C)C2CO)c(O)c1-c1cc(-c2ccccc2Br)[nH]n1 (centres undefined) | 53% | 61% |  |  | 62% | 51% | 55% | 39% |  |  | 19% |  |  |  |  |  |  |  |  |
| COc1cc(OC)c(C2CCN(C)C2CO)c(O)c1-c1cc(-c2ccc(Cl)cc2Cl)[nH]n1 (centres undefined) | 61% | 59% |  |  | 59% | 63% | 58% | 41% |  |  | 18% |  |  |  |  |  |  |  |  |
| COc1cc(OC)c(C2CCN(C)C2CO)c(O)c1-c1cc(-c2ccc([N+](=O)[O-])cc2Cl)[nH]n1 (centres undefined) | 65% | 67% | 17.8 µM | 9.85 µM | 63% | 65% | 61% | 42% | 21.5 µM | 14.6 µM | 21% |  |  |  |  |  |  |  |  |
| COc1cc(OC)c(C2CCN(C)C2CO)c(O)c1-c1cc(-c2ccccc2F)[nH]n1 (centres undefined) | 23% | 19% |  |  | 19% | 21% | 15% | 11% |  |  | 0% |  |  |  |  |  |  |  |  |
| COc1cc(OC)c(C2CCN(C)C2CO)c(O)c1-c1cc(-c2ccccc2C)[nH]n1 (centres undefined) | 18% | 16% |  |  | 14% | 17% | 11% | 13% |  |  | 0% |  |  |  |  |  |  |  |  |
| COc1ccccc1-c1cc(-c2c(OC)cc(OC)c(C3CCN(C)C3CO)c2O)n[nH]1 (centres undefined) | 15% | 21% |  |  | 17% | 29% | 13% | 10% |  |  | 0% |  |  |  |  |  |  |  |  |
| COc1ccc(-c2cc(-c3c(OC)cc(OC)c(C4CCN(C)C4CO)c3O)n[nH]2)c(OC)c1 (centres undefined) | 19% | 17% | 1.75 µM | 0.84 µM | 24% | 16% | 21% | 11% | 2.84 µM | 0.96 µM | 0% |  |  |  |  |  |  |  |  |
| COc1cc(OC)c(C2CCN(C)C2CO)c(O)c1-c1cc(-c2cccc(Cl)c2)[nH]n1 (centres undefined) | 55% | 63% |  |  | 61% | 67% | 59% | 35% |  |  | 11% |  |  |  |  |  |  |  |  |
| COc1cc(OC)c(C2CCN(C)C2CO)c(O)c1-c1cc(-c2cccc(Br)c2)[nH]n1 (centres undefined) | 61% | 59% |  |  | 52% | 58% | 65% | 43% |  |  | 13% |  |  |  |  |  |  |  |  |
| COc1cc(OC)c(C2CCN(C)C2CO)c(O)c1-c1cc(-c2ccc(C)cc2)[nH]n1 (centres undefined) | 13% | 19% |  |  | 21% | 11% | 17% | 10% |  |  | 0% |  |  |  |  |  |  |  |  |
| COc1cc(OC)c(C2CCN(C)C2CO)c(O)c1-c1cc(-c2ccc(F)cc2)[nH]n1 (centres undefined) | 16% | 21% | 15.5 µM | 11.2 µM | 26% | 15% | 19% | 28% | 19.6 µM | 12.6 µM | 11% |  |  |  |  |  |  |  |  |
| COc1ccc(-c2cc(-c3c(OC)cc(OC)c(C4CCN(C)C4CO)c3O)n[nH]2)cc1 (centres undefined) | 13% | 16% |  |  | 19% | 22% | 15% | 12% |  |  | 0% |  |  |  |  |  |  |  |  |
| COc1cc(OC)c(C2CCN(C)C2CO)c(O)c1-c1cc(-c2ccc(Cl)cc2)[nH]n1 (centres undefined) | 58% | 55% |  |  | 63% | 65% | 61% | 35% |  |  | 16% |  |  |  |  |  |  |  |  |
| COc1cc(OC)c(C2CCN(C)C2CO)c(O)c1-c1cc(-c2ccc(Br)cc2)[nH]n1 (centres undefined) | 61% | 49% |  |  | 57% | 59% | 63% | 31% |  |  | 17% |  |  |  |  |  |  |  |  |
| CN1CC[C@H](c2c(O)cc(O)c3c(=O)cc(-c4ccccc4Cl)oc23)[C@H](O)C1 [ALVOCIDIB] |  |  |  |  |  |  |  |  |  |  |  | 77% | 72% | 78% | 87% | 74% |  |  |  |
| C[C@@H]1C[C@H]2[C@@H]3CCC4=CC(=O)C=C[C@]4(C)[C@@]3(F)[C@@H](O)C[C@]2(C)[C@@]1(O)C(=O)CO [DEXAMETHASONE] |  |  |  |  |  |  |  |  |  |  |  |  |  |  |  |  | 0% | 85% | 71% |

— ChEMBL document CHEMBL1212864, “Synthesis of novel 3,5-diaryl pyrazole derivatives using combinatorial chemistry as inhibitors of tyrosinase as well as potent anticancer, anti-inflammatory agents” (Bioorg Med Chem, 2010)
